Series [1] is described as follows: In vivo pharmacokinetic study after oral administration. More on the design: species or system Sprague-Dawley rats. The note with it: male, Sprague-Dawley, rat, plasma, 40 mg/kg.
Another series is described as follows: Dissolution study. It is filed as physicochemical. Particulars: different pH media, 150 mg AG in 1000 ml, 75 rpm, 37 °C, up to 60 min. The procedure, abridged: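 USP-type paddle method (Ch.P 2015 Apparatus II) at 75 rpm and 37 ± 0.5 °C. Medium was 1000 ml of distilled water, 0.1 mol/l HCl, pH 6.8 phosphate buffer or 1% SDS. Pure compound or formulations were added at 150 mg compound-equivalent. Aliquots were drawn at 5, 10, 15, 20, 30, 45 and 60 min and replaced with fresh medium. Samples were filtered through 0.45 µm and assayed by HPLC.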

A short description of series [2]: Transwell transport study in MDCK-MDR1 monolayer. The note with it: dog. It is filed as in vitro ADME, canine. The procedure, abridged: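 MDCK-MDR1 cells were seeded at 5 × 10^5 cells/well on 0.4 µm polycarbonate inserts and cultured 7 d; medium was changed every other day, then daily after day 4. Only monolayers with TEER above 140 ohms were used. Monolayers were equilibrated 30 min in HBSS at 37 °C. […] Receiver samples were taken at 15–120 min for HPLC. Papp = (ΔR/Δt)/(S·C0), with S 4.71 cm2; the efflux ratio was calculated from Papp.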

Series [3] is described as follows: Saturated solubility of AG-CDs binary formulations. Format: physicochemical. Particulars: distilled water. The procedure, abridged:
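Binary complexes were made by grinding. γ-CD was dissolved in distilled water, compound added at 1:1 or 1:2 molar ratio, and the mix ground 2 h to a paste. The paste was dried at 50 °C under vacuum, pulverised and passed through an 80-mesh sieve.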

Series [4] in a line: Physiologically based absorption modeling. More on the design: species or system rat.
The conditions of series [5]: cited from earlier work.
In another series the test system is MDCK-MDR1 cells. Nature of the series: Cellular uptake of AG with P-gp inhibitors. Format: cell-based, canine. The note with it: 100 µM AG, 200 µM γ-CD, 1% P-gp inhibitor, 37 °C, 90 min. The procedure, abridged: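 MDCK-MDR1 cells were grown in DMEM with 10% heat-inactivated FBS and 1% penicillin/streptomycin at 37 °C, 5% CO2. Cells were seeded at 5 × 10^5 cells/well and left to adhere overnight. At 80% confluence they were exposed for 90 min at 37 °C to 100 µM test compound, with or without 200 µM γ-CD plus 1% Tween 80, TPGS, P407 or Cremophor EL. Cells were washed three times in ice-cold PBS, lysed in 1% Triton X-100, and intracellular compound was measured by HPLC. […] Triplicates, mean ± SD.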

Setting [6] is: three-compartment model fitted to 5 mg/kg i.v. data of ref 35.

In brackets after ≈: the same amount, converted by molar mass.

In general, AUC(0-inf) refers to the area under the concentration-time curve extrapolated to infinity. Broadly, the AUC(0-t) is exposure summed from dosing to a finite time, without extrapolation to infinity. The low end stands for less exposure, the high end for more exposure. By Cmax is commonly meant the peak of the concentration-time curve. The term Tmax denotes the time from dosing to the highest level. For orientation: half-life means the time in which the quantity being followed falls by half. As usually defined, the Papp A→B is how fast a substance crosses the layer from the apical side. Lower therefore signals poor permeation. For orientation: Papp B→A means how fast a substance crosses the layer from the basolateral side. What is called efflux ratio is a quotient of directional permeabilities that is used to spot active efflux. The term solubility denotes the dissolved amount per volume that the medium holds.

In the case of `C=C1CC[C@@H]2[C@](C)(CO)[C@H](O)CC[C@@]2(C)[C@@H]1C/C=C1/C(=O)OC[C@H]1O` [AG, Andrographolide], in series [1], the AUC(0-inf) came to 426 ± 76.8 ng·h/mL, the area under the curve AUC(0-t) is 351 ± 56.5 ng·h/mL, the concentration peaked (Cmax) at 57.8 ± 14.8 ng/mL and the time of peak concentration (Tmax) was 1.33 ± 0.52 h. In series [1], the half-life was 9.72 ± 1.38 h and the k el is 2e-05 s⁻¹. Further, in “Dissolution study”, the “AG released (dissolution)” value is on record as 17%. In series [2], the Papp A→B at 120 min, 20 µM came to 0.47 ± 0.04 ×10⁻⁶ cm/s; the Papp B→A at 120 min, 20 µM was 4.9 ± 0.05 ×10⁻⁶ cm/s; the efflux ratio at 120 min, 20 µM is 10.4. In series [3], the concentration in solution (solubility) was 74.6 µg/mL (≈ 213 µM). The “Dissolution rate (constant)” value in series [4] (fitted to dissolution test result, pH 6.8 PBS) was 148 µL/min/mg. Further, in series [4] (setting [6]), the “Central (compartment volume)” value turned out to be 1460 mL, the K10 was 0.7518 h⁻¹, the K12 was 1.29 h⁻¹ and the K13 is 4.5125 h⁻¹. Besides, in series [4] (setting [6]), the K21 was determined as 0.27 h⁻¹, the K31 came out at 7.0938 h⁻¹, the “Periperal_2 (compartment volume)” value is 1000 mL and the “Peripheral_1 (compartment volume)” value was determined as 6000 mL. Moreover, the “Unbound fraction (plasma)” value in series [5] is reported as 0.35.

In the case of “D-α-Tocopherol polyethylene glycol succinate [TPGS]”, the “Cellular uptake of AG” value in the series with MDCK-MDR1 cells is reported as 1.04 nmol/mg protein.

Source of the values: paper PMC8520056 (Asian Journal of Pharmaceutical Sciences, 2021).
